Source: ChEMBL document CHEMBL4513216, “Probing the Open Global Health Chemical Diversity Library for Multistage-Active Starting Points for Next-Generation Antimalarials” (ACS Infect Dis, 2020)

Experiment: Toxicity liver stage against HepG2, at 10uM
Type: cell-based
Design: test concentration 10 uM, cell line HepG2-A16-CD81EGFP
Settings: human, HepG2-A16-CD81EGFP cells; read-out: INHIBITION
Summary of the method: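 Uninfected HepG2-A16-CD81EGFP cells, 3 × 10^3 per well, 1536-well, plated on prespotted compound at 10 μM final, parasite-free screening media added to match infected plates; puromycin 10 μM positive, DMSO 0.5% negative; run in parallel with 48 h PbLuc assay at 37 °C, 5% CO2; viability by CellTiter-Glo luminescence, normalized to controls.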

Point of comparison: Cc1noc(C)c1CN1CCCC2(CCN(C(=O)NC3CC3)C2)C1 (stereo unspecified), cytotoxicity at 10 µM 7.25%. Against it:
- Cc1nc2c(Nc3cccc(C#N)c3)nc(N)nc2n1C — lower, -1.87%
- Cc1ccc(CNC(=O)C2CCN(C(=O)c3ccco3)CC2)n1C — lower, 2.46%
- c1ccc(O[C@H]2COCCN(Cc3c[nH]c4ccccc34)C2)cc1 — lower, -0.347%
- Cc1cc(C(=O)N2CCOC[C@H](Oc3cccnc3)C2)c(C(F)(F)F)o1 — lower, 3.11%
- COCCOc1ccnc(-c2noc([C@@H]3CCCN3C3CCC3)n2)c1 — lower, -8.46%
- CSc1ccc(C(=O)N2CC(=O)N(Cc3ccccc3)CC(O)C2)cc1 (stereo unspecified) — lower, -0.426%
- O=C(NCC1(O)CCc2ccccc21)Nc1ccc2c(c1)OCO2 (stereo unspecified) — lower, -11.2%
- CCOC(=O)Cc1csc(NC(=O)c2cc3n(n2)CCCO3)n1 — lower, -11.9%
- CCN1C(=O)C[C@@H]2[C@@H]1CCN2S(=O)(=O)c1ccc(OC)cc1 — lower, 0.434%
- O=C(C1CCC1)N1C[C@H]2CNC[C@H]2C1 — lower, -4.1%
- CCCS(=O)(=O)N1CCOC2(CCCN(c3ncc(F)cn3)C2)C1 (stereo unspecified) — higher, 8.22%
- CCOC[C@@H]1CC[C@H]2[C@H](CCN2C(=O)c2cnccn2)O1 — lower, -10.6%
- CC(=O)N1CC[C@@H]2CN(Cc3cccc(Cl)c3)S(=O)(=O)[C@@H]2CC1 — lower, -10.8%
- O=C(C1CCC1)N1CCC2(COCc3cnc(-c4cccnc4)nc32)C1 (stereo unspecified) — lower, 3.5%
- Cc1c(Cl)cccc1NC(=O)Cn1cc(C(=O)O)ccc1=O — lower, -5.21%
- COc1cccc(-n2ccc3nc(N4CCCC4)ncc3c2=O)c1 — lower, 5.92%
- O=C1CC[C@H]2[C@H](CCN2C(=O)C2CCCO2)N1CCN1CCCC1 (stereo partly specified) — lower, -4.66%
- O=C(NCCCN1CCOCC1)c1ccn(COc2ccc(F)cc2)n1 — lower, 7.16%
- Cc1nn(CCCNC(=O)C2CCN(S(C)(=O)=O)CC2)cc1Br — lower, -7.24%
- Cc1cc(C(=O)N[C@@H]2CCC[C@@H](N3CCOCC3)[C@@H]2O)no1 — lower, -1.61%
- CC1CCc2n[nH]c(C(=O)NCCCc3ccccn3)c2C1 (stereo unspecified) — lower, -24.3%
- CCC(=O)N(CC(N)=O)Cc1cccc(Oc2ccccc2)c1 — higher, 9.66%
- COC(=O)[C@H](C)NC(=O)Cc1c(C)nc2cc(=O)[nH]n2c1C — lower, -1.51%
- CCNC(=O)c1ccc(NC(=O)N(C)Cc2cc(C)on2)cc1 — lower, -4.22%
- Cc1ccc(=O)n(Cc2csc(N(C)C3CC3)n2)n1 — lower, 4.09%
- COCCN1CCC(CNC(=O)CCc2cc(F)ccc2F)C1 (stereo unspecified) — lower, -4.05%
- Cc1nc(CN2CCCC2C(=O)OCc2ccccc2)oc1C (stereo unspecified) — lower, -1.86%
- O=C(c1cnc(-c2ccco2)s1)N1CCOc2ncccc21 — higher, 7.48%
- CNC(=O)NC(=O)C(C)Nc1ccccc1OCCOC (stereo unspecified) — lower, 2.24%
- COCCOc1ccc(NC(=O)N(C(C)C)C2CC2)cn1 — lower, -9.59%
- Cc1cccc(CNC(Cn2cncn2)c2ccccc2)c1C (stereo unspecified) — lower, -5.23%
- COc1c(CNC2CCN(CC(=O)NC3CC3)CC2)c(C)nn1C — higher, 7.76%
- O=C(CCc1ccco1)NCC1CCCN1c1cccnn1 (stereo unspecified) — lower, -10.8%
- Cc1c(F)cc(C(=O)NCC(F)(F)F)cc1NCC(=O)N(C)C — higher, 10.2%
- CC1CCCN(C(=O)Cn2cc(I)cn2)C1 (stereo unspecified) — lower, 0.106%
- CCc1ccc(C(=O)Nc2cccc(CN3CCCC3C(N)=O)c2)cc1 (stereo unspecified) — lower, -0.268%
- Cc1cc(NC(=O)NC2CCCc3c2cnn3CCO)n(C)n1 (stereo unspecified) — lower, -15.7%
- Cc1ccc(C(=O)NC2CCN(Cc3noc(C(C)(C)C)n3)CC2)s1 — lower, 1.33%
- COCCn1ccc2cc(NC(=O)COC)ccc21 — lower, 0.82%
- CC(C)(C)c1n[nH]c(C2CN(C(=O)c3cnc[nH]3)CCO2)n1 (stereo unspecified) — lower, 0.152%
- Clc1ccc(NCc2nnc(C3CC3)o2)cc1Cl — lower, -12.4%
- Cc1ncc2c(n1)CN(C(C(N)=O)c1ccccc1)CC2 (stereo unspecified) — lower, 0.66%
- Cc1nc(C)n(Cc2cccc(NC3CCN(C)C3=O)c2)n1 (stereo unspecified) — lower, -0.519%
- Cc1cc(NC(=O)CN2CCCC(Cn3cncn3)C2)on1 (stereo unspecified) — lower, 1.68%
- N#CCCN(CCC#N)C(=O)CN(C1CC1)C1CCc2ccccc21 (stereo unspecified) — lower, 5.92%
- Cc1noc(C)c1CSC1CCCN(c2cnn(C)c2)C1=O (stereo unspecified) — higher, 16.8%
- COCc1nc(CNc2cccc(-c3ncon3)c2)cs1 — lower, 1.22%
- O=C1CCC(C(=O)NCCOc2ccccc2-c2ccccc2)CN1 (stereo unspecified) — lower, 5.47%
- CC(C(=O)NC1CCCCC1)N1CCc2[nH]nc(C(F)(F)F)c2C1 (stereo unspecified) — lower, 5.15%
- CN(C)c1nc(CNC(=O)N[C@H](CO)c2ccccc2)cs1 — higher, 11.7%
- O=C(NC1CCN(c2ccccc2OC(F)F)C1)c1c[nH]nn1 (stereo unspecified) — lower, -2.54%
- CCC1CN(C(=O)c2csc(-c3cnn(C)c3)n2)CCO1 (stereo unspecified) — lower, -23.2%
- Cn1nnnc1SC1CCCN(c2ccccc2Cl)C1=O (stereo unspecified) — lower, 3.71%
- O=S(=O)(CCCNCCn1cccn1)c1ccccc1 — lower, 5.96%
- OC(COc1ccccc1Br)COC1CCOCC1 (stereo unspecified) — lower, -8%
- CCc1cnc(N2CCN(Cc3ccno3)CC2)s1 — lower, -2.54%
- CCN(Cc1cnn(C)c1)C(=O)c1cc2ccccc2c(=O)[nH]1 — lower, -7.94%
- COc1ccc(CCC(=O)N(C(C)C)C2CCOCC2)cc1 — lower, -11.8%
- O=C(CCOc1ccccc1F)N1CCC(O)CC1 — lower, -14%
- CC(CO)(NC(=O)Nc1nncs1)C1CCCCC1 (stereo unspecified) — lower, 4.17%
- Cc1cnn(CCNCc2ccc(OCC(N)=O)cc2)c1 — lower, -0.86%
- CCN(Cc1ccco1)C(=O)NCc1nnc2n1CCC2 — lower, -10.3%
- O=C(Cc1c[nH]c2ccccc12)N1CCN(C(=O)c2ccoc2)CC1 — lower, -2.15%
- CN(Cc1nnc(C2CC2)n1C)C1CCN(CCc2cccs2)C1 (stereo unspecified) — lower, -8.71%
- CC(C)c1nc(CN(C)C2CCN(Cc3nc(C4CC4)no3)C2)no1 (stereo unspecified) — lower, -9.37%
- CCCOc1cc(C)ccc1NC(=O)NCCC(=O)N(C)C — lower, -13.9%
- Cc1cc(C)n(CC2CN(Cc3cccc(C(N)=O)c3)CCO2)n1 (stereo unspecified) — lower, -4.97%
- CC(=O)N1CCC2(CC1)C(=O)N(C)c1ccc(F)cc12 — lower, -116%
- COCC(=O)N1CC[C@H]2C[C@H](c3nc(C)no3)O[C@@H]2C1 — lower, -76.1%
- CCCNC(=O)N1CCCC2(CCC(=O)N(CCc3c[nH]cn3)C2)C1 (stereo unspecified) — lower, 2.67%
- CCCc1cnc(C)nc1NCCc1nc(C)cc(=O)[nH]1 — lower, -5.1%
- CC(C)Oc1cccc(F)c1C(C(=O)O)N1CCCC1 (stereo unspecified) — lower, -3.33%
- O=C(NC1CC1)C1CNCCN1C(=O)CCOc1ccccc1 (stereo unspecified) — lower, 2.08%
- O=C(c1ccc(-c2nc[nH]n2)cc1)N1CCOC(C(F)(F)F)C1 (stereo unspecified) — lower, -2.35%
- CC(C)C[C@@H](N)C(=O)N(C)Cc1csc(C(C)C)n1 — lower, -127%
- CN(Cc1ccccc1CN1CCCC1)c1ncnc2[nH]ccc12 — higher, 8.53%
- COc1ccc(N2CCN(C(=O)CCn3nccc3C)CC2(C)C)cc1 — higher, 57.1%
- O=S(=O)(c1ccc(-c2nc3c([nH]2)CCNC3)cc1)N1CCCC1 — lower, -2.09%
- CCCNc1ncc(CN2CCC3(CCNC(=O)CC3)CC2)cn1 — lower, -166%
- COc1ccc(C(C(=O)O)N2CCC(Cn3cccn3)CC2)c(OC)n1 (stereo unspecified) — lower, -9.46%
- CCc1ncc(CN2CCC(Oc3ccccc3OC)CC2)cn1 — lower, -8.17%
- COc1cc(N2CCCC(c3nccn3CCN(C)C)C2)nc(N)n1 (stereo unspecified) — lower, -9.6%
- COc1cccc(C)c1C(=O)N1C[C@@H](CN(C)C)[C@@H](CO)C1 — lower, -10.4%
- COCCNc1nc(C2CCCC2)nc2c1CCNCC2 — lower, -6.4%
- COC(=O)N1CC(C)=C(C)CN1C(=O)Nc1ccc(Cl)cc1 — lower, -7.97%
- CC(C)c1nn(C)c(N(C)C)c1CNCC(O)c1ccccc1 (stereo unspecified) — lower, -1.83%
- Cc1nc(-c2ccc(Cl)s2)sc1C(=O)NC(C)(C)C(N)=O — lower, -3.04%
- CCC(N)c1ccccc1OCC(=O)N1CCCC1 (stereo unspecified) — lower, -5.16%
- CC(C)(C)n1cc(C(=O)N2CCN(Cc3cccnc3)CC2)cn1 — lower, -7.51%
- CCc1nccn1C1CCCN(C(=O)c2ccc(NC3CC3)nc2)C1 (stereo unspecified) — lower, -11.3%
- CCn1cnnc1CNC(=O)N(C)C(C)c1cccs1 (stereo unspecified) — lower, -15.9%
- Cc1cnn(C2CCCN(C(=O)c3cn(-c4ccccc4)nc3C)C2)c1 (stereo unspecified) — lower, -5.46%
- CS(=O)(=O)NCCCNC(=O)NCc1ccccc1 — lower, -3.54%
- COc1ncccc1CNC(=O)c1cc(C)on1 — lower, -20.2%
- Cc1oc(C)c(C(=O)NCc2cccc(C(N)=O)c2)c1C — lower, -15.8%
- CC(CNCc1ccc(Cl)c(Cl)c1)Oc1ccccn1 (stereo unspecified) — lower, -0.291%
- COC(C)(C)C(=O)N1CCC(c2cc(CN(C)C)n(C)n2)CC1 — lower, 0.748%
- CN(C)CCn1c(=O)n(C)c(=O)c2ccccc21 — lower, -1.48%
- O=C(NCCN1CCCC1)c1nc2c(o1)CN(C(=O)c1cccnc1)C2 — lower, -1.08%
- Cc1cccc(CN2C[C@@H]3[C@@H](C(=O)NCC(C)C)CCS(=O)(=O)[C@@H]3C2)c1 — lower, -2.63%
- Cc1ccc2c(c1)CCC2NCc1c(C)nn(CCO)c1C (stereo unspecified) — higher, 11.2%
- COCCN1C[C@H](OCc2csc(C)n2)[C@H]2COC[C@H]21 — lower, -6.08%
- Cc1noc(C)c1CN1C[C@H](OCC2CC2)[C@H]2COC[C@H]21 — lower, -5.78%
- CC(C)NCc1nc(-c2ccc3c(c2)OCO3)c[nH]1 — lower, 6.24%
- CN(C)C(=O)CN1CC[C@H]2CN(S(C)(=O)=O)C[C@@H]2C1=O — lower, -13.1%
- O=C1N(Cc2cccnc2)CCC12CCCN(c1ncc(F)cn1)C2 (stereo unspecified) — lower, -1%
- CN(C)CCOCc1nnc2n1CCN(Cc1ccsc1)C2 — lower, 3.02%
- Cc1noc(C)c1CN1CCO[C@H]2CN(C3CCOCC3)C[C@H]21 — lower, -1.41%
- CO[C@@H]1CCN(C(=O)Cc2ccsc2)[C@H]1Cc1cccnc1 — lower, 6.9%
- CC(C)Cn1cc2nc(N3CCCC(C)C3)[nH]cc-2c1=O (stereo unspecified) — lower, 2.22%
